Test results from ChEMBL document CHEMBL1150956, “Antitubercular natural products: berberine from the roots of commercial Hydrastis canadensis powder. Isolation of inactive 8-oxotetrahydrothalifendine, canadine, beta-hydrastine, and two new quinic acid esters, hycandinic acid esters-1 and -2” (1998).

System: Mycobacterium tuberculosis
Assay: Antimicrobial activity against recombinant Mycobacterium bovis BCG expressing pMV361 lux after 5 days by luciferase assay
Assay type: functional
Conditions: variant bovis BCG, 120 h
How it was run: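 rBCG (pMV361 lux) in Middlebrook 7H9 broth at about 5e5 cfu/mL final inoculum. Compounds were tested at 0.1–50 µg/mL and at higher levels, with no-drug 1% DMSO growth controls. Tubes were incubated at 36 °C in ambient air. A 100 µL aliquot received 100 µL of 1 mM luciferin, and RLU were read at day 0 (within 30 min) and day 5. Inhibition was scored as a drop in luminescence.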

COc1c(O)ccc2c1C(=O)N1CCc3cc4c(cc3C1C2)OCO4 (stereo not given)
MIC: > 50 µg/mL

COc1c(OC(C)=O)ccc2c1C(=O)N1CCc3cc4c(cc3C1C2)OCO4 (stereo not given)
MIC: > 50 µg/mL

COc1ccc2c(c1OC)C(=O)N1CCc3cc4c(cc3C1C2)OCO4 (stereo not given)
MIC: > 50 µg/mL

COc1ccc2cc3[n+](cc2c1OC)CCc1cc2c(cc1-3)OCO2.[Cl-] [BERBERINE CHLORIDE]
MIC: 200 µg/mL

COc1ccc2c(c1OC)CN1CCc3cc4c(cc3[C@@H]1C2)OCO4 [CANADINE]
MIC: > 50 µg/mL
